Data on two compounds can be found in ChEMBL document CHEMBL5113395, “Azetidin-2-one-based small molecules as dual hHDAC6/HDAC8 inhibitors: Investigation of their mechanism of action and impact of dual inhibition profile on cell viability” (Eur J Med Chem, 2022).

Series [1] is described as follows: Metabolic stability in human liver microsome assessed as apparent decay constant at 5 uM in presence of NADPH incubated up to 60 mins by HPLC analysis. It counts as ADME. Conditions: microsomes, 1 h. A digest of the protocol: (§1)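 Compound in MeCN was incubated at 5 µM and 37 °C in 100 mM phosphate buffer pH 7.4 with 0.5 mg/mL human or mouse liver microsomal protein. Reactions were started with an NADPH-regenerating system (2 mM NADPH, glucose-6-phosphate, G6PDH, MgCl2) and stopped with MeCN over 0–60 min. Remaining compound was measured by HPLC-UV at 254 nm, in triplicate, with first-order decay fitting.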
Background: Liver microsomes are a subcellular fraction often used to study metabolism.

The nature of series [2]: Octanol-water partition coefficient, log P of the compound by HPLC analysis. It counts as physicochemical. A digest of the protocol:
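Stock of 0.005 M in MeOH, diluted serially in MeOH to build a calibration curve. Compound partitioned between water and n-octanol. LogP taken from the n-octanol/water phase ratio against the calibration curve, quantified by the RP-18 HPLC method at 254 nm.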

A short description of series [3]: Metabolic stability in mouse liver microsome assessed as half life at 5 uM in presence of NADPH incubated up to 60 mins by HPLC analysis. It counts as ADME. Conditions: liver microsomes. A digest of the protocol: as §1
A short description of series [4]: Toxicity in zebrafish AB embryos at 25 to 75 uM measured after 24 hrs. Conditions: Danio rerio, in vivo.
A short description of series [5]: Toxicity in zebrafish AB embryos assessed as changes in dead and live embryos at 25 to 75 uM measured after 24 hrs. Particulars: Danio rerio, in vivo.
Series [6] is described as follows: Metabolic stability in human liver microsome assessed as half life at 5 uM in presence of NADPH incubated up to 60 mins by HPLC analysis. It counts as ADME. Particulars: liver microsomes. A digest of the protocol: as §1
The nature of series [7]: Chemical stability of compound in PBS at pH 7.4 incubated for 24 hrs at 40 degreeC by HPLC/UV/DAD analysis. It counts as physicochemical. Particulars: read-out: Stability.
The nature of series [8]: Metabolic stability in mouse liver microsome assessed as apparent decay constant at 5 uM in presence of NADPH incubated up to 60 mins by HPLC analysis. It counts as ADME. Conditions: liver microsomes. A digest of the protocol:
as §1

A short description of series [9]: Chemical stability of compound in PBS at pH 7.4 incubated for 24 hrs under UV 254 nm stress condition by HPLC/UV/DAD analysis. It counts as physicochemical. Particulars: read-out: Stability.
Series [10] is described as follows: Metabolic stability in rat liver microsome assessed as apparent decay constant at 5 uM in presence of NADPH incubated up to 60 mins by HPLC analysis. It counts as ADME. Particulars: liver microsomes. The essentials: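 Compound (in MeCN) at 5 μM incubated at 37 °C in 100 mM phosphate buffer pH 7.4 with 0.5 mg/mL liver microsomal protein (rat, mouse or human). CYP reactions started with NADPH-generating system (2 mM NADPH, glucose-6-phosphate, G6P dehydrogenase, MgCl2). Stopped with MeCN at intervals over 0–60 min. Remaining parent quantified by HPLC-UV at 254 nm. Ln % recovery vs time fitted to first-order decay. Triplicate incubations.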

The nature of series [11]: Metabolic stability in human liver microsome assessed as intrinsic clearance at 5 uM measured per mg protein in presence of NADPH incubated up to 60 mins by HPLC analysis. It counts as ADME. Particulars: microsomes, 1 h. A digest of the protocol: as §1
A short description of series [12]: Cardiotoxicity in Langendorff-perfused Wistar rat heart assessed as effect on PQ interval time at 0.1 uM by ECG analysis (reference value: 45.4+/-3.9 milliseconds). It counts as toxicity, tissue-based.
Series [13] can be described thus: Cardiotoxicity in Langendorff-perfused Wistar rat heart assessed as effect on QRS interval time at 1 uM by ECG analysis (reference value: 13.3+/-0.6 milliseconds). It counts as toxicity, tissue-based.
A short description of series [14]: Cardiotoxicity in Langendorff-perfused Wistar rat heart assessed as effect on QT interval time at 0.01 uM by ECG analysis (reference value: 66.1+/-1.1 milliseconds). It counts as toxicity, tissue-based.
A short description of series [15]: Cardiotoxicity in Langendorff-perfused Wistar rat heart assessed as effect on QTc interval time at 1 uM by ECG analysis (reference value: 66.4+/-1.3 milliseconds). It counts as toxicity, tissue-based.
Series [16] in a line: Cardiotoxicity in Langendorff-perfused Wistar rat heart assessed as effect on HR at 0.01 uM by ECG analysis (reference value: 252.3 +/-10.1 bpm). It counts as toxicity, tissue-based.
A short description of series [17]: Cardiotoxicity in Langendorff-perfused Wistar rat heart assessed as effect on HR at 1 uM by ECG analysis (reference value: 252.3 +/-10.1 bpm). It counts as toxicity, tissue-based.
Series [18] is described as follows: Cardiotoxicity in Langendorff-perfused Wistar rat heart assessed as effect on HR at 10 uM by ECG analysis (reference value: 252.3 +/-10.1 bpm). It counts as toxicity, tissue-based.
Series [19] is described as follows: Cardiotoxicity in Langendorff-perfused Wistar rat heart assessed as effect on QTc interval time at 0.01 uM by ECG analysis (reference value: 66.4+/-1.3 milliseconds). It counts as toxicity, tissue-based.
The nature of series [20]: Cardiotoxicity in Langendorff-perfused Wistar rat heart assessed as effect on QTc interval time at 10 uM by ECG analysis (reference value: 66.4+/-1.3 milliseconds). It counts as toxicity, tissue-based.
The nature of series [21]: Cardiotoxicity in Langendorff-perfused Wistar rat heart assessed as effect on QRS interval time at 0.01 uM by ECG analysis (reference value: 13.3+/-0.6 milliseconds). It counts as toxicity, tissue-based.
Series [22] is described as follows: Cardiotoxicity in Langendorff-perfused Wistar rat heart assessed as effect on RR time at 1 uM by ECG analysis (reference value: 239.5+/-9.2 milliseconds). It counts as toxicity, tissue-based.
Series [23] is described as follows: Cardiotoxicity in Langendorff-perfused Wistar rat heart assessed as effect on QTc interval time at 0.1 uM by ECG analysis (reference value: 66.4+/-1.3 milliseconds). It counts as toxicity, tissue-based.
Series [24] is described as follows: Cardiotoxicity in Langendorff-perfused Wistar rat heart assessed as effect on RR time at 10 uM by ECG analysis (reference value: 239.5+/-9.2 milliseconds). It counts as toxicity, tissue-based.
Series [25] can be described thus: Cardiotoxicity in Langendorff-perfused Wistar rat heart assessed as effect on QT interval time at 1 uM by ECG analysis (reference value: 66.1+/-1.1 milliseconds). It counts as toxicity, tissue-based.
For the next series, the system named is B cell. As to the kind of experiment: Cytotoxicity against patient derived human B cells. It counts as toxicity, cell-based.
The nature of series [26]: Cardiotoxicity in Langendorff-perfused Wistar rat heart assessed as effect on PQ interval time at 1 uM by ECG analysis (reference value: 45.4+/-3.9 milliseconds). It counts as toxicity, tissue-based.
Series [27] can be described thus: Cardiotoxicity in Langendorff-perfused Wistar rat heart assessed as effect on QRS interval time at 10 uM by ECG analysis (reference value: 13.3+/-0.6 milliseconds). It counts as toxicity, tissue-based.
Series [28] in a line: Cardiotoxicity in Langendorff-perfused Wistar rat heart assessed as effect on QT interval time at 10 uM by ECG analysis (reference value: 66.1+/-1.1 milliseconds). It counts as toxicity, tissue-based.
A short description of series [29]: Cardiotoxicity in Langendorff-perfused Wistar rat heart assessed as effect on PQ interval time at 0.01 uM by ECG analysis (reference value: 45.4+/-3.9 milliseconds). It counts as toxicity, tissue-based.
A short description of series [30]: Cardiotoxicity in Langendorff-perfused Wistar rat heart assessed as effect on QT interval time at 0.1 uM by ECG analysis (reference value: 66.1+/-1.1 milliseconds). It counts as toxicity, tissue-based.
Series [31] is described as follows: Cardiotoxicity in Langendorff-perfused Wistar rat heart assessed as effect on HR at 0.1 uM by ECG analysis (reference value: 252.3 +/-10.1 bpm). It counts as toxicity, tissue-based.

The term logP denotes a log measure of how a compound divides between an organic and an aqueous phase. Usually half-life stands for how long it takes for the measured level to halve.

Consider `O=C(NO)c1ccc(CNC(=O)N2CCC(N3C(=O)[C@H](c4ccccc4)[C@H]3c3ccccc3)CC2)cc1` (racemic), for which, in series [1], the K stood at 0.0129 min⁻¹. The compound further had a lipophilicity (logP) in series [2] of 2.75. In addition, the half-life at 5 µM was determined as 64 min in series [3] and 54 min in series [6]. Moreover, the Activity entry in series [4] and in [5] was “Non-Toxic” each time. In addition, the remaining at 24 h in [7] and in series [9] was 100% throughout. For the same compound, the figures for the k el at 1 h, 5 µM in series [8] and in series [10] were 0.000182 s⁻¹ and 0.000135 s⁻¹, respectively. In addition, the CLH in series [11] was 32.28 µL/min.
Regarding `O=C(NO)c1ccc(CNC(=O)N2CCC(N3CC(c4ccccc4)(c4ccccc4)C3=O)CC2)cc1`, the K in [1] amounted to 0.0362 min⁻¹. Also, the logP in series [2] was found to be 2.78. The Time in series [12] amounted to 44.9 ms; in series [13] it was 13.9 ms; in series [14], 66.7 ms; in series [15] it was 68.9 ms; in series [19], 66.9 ms; in [20], 68.6 ms. In addition, the Time in series [21] stood at 12.8 ms; in [22], 237.2 ms; in series [23], 68.2 ms; in series [24], 241.5 ms; in series [25] it was 68.1 ms; in series [26], 46.2 ms. The Time is recorded as 13.9 ms in series [27], 68.5 ms in series [28], 44.4 ms in series [29] and 66.1 ms in series [30]. In addition, the half-life at 5 µM in series [3] is 67 min; in series [6], 19 min. Moreover, the Activity in series [16] is 251.2 bpm; in series [17], 252 bpm; in series [18], 248.4 bpm; in series [4], “Non-Toxic”; in series [5] it was “Non-Toxic”; in the series on B cell it was “Non-Toxic”. For the same compound, the Activity in series [31] was 258.4 bpm. Further, the remaining at 24 h came out at 94% in [7] and 100% in [9]. The k el at 1 h, 5 µM in series [8] was 0.000173 s⁻¹; in series [10], 0.000118 s⁻¹. In addition, the CLH in [11] stood at 90.5 µL/min.
